This is a sample that favours compounds with a hit; in the whole collection about 2.6% have one here.
AHR activator = human AHR activation; P35869; activation, % at 5 µM; 2.5% of 320,000 active; AID 2796; AHR-responsive luciferase reporter cells, luminescence; in the data active = activation above about 47%;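 note: 0% = vehicle wells and 100% = reference agonist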
Target sequence (P35869 whole entry, looked up): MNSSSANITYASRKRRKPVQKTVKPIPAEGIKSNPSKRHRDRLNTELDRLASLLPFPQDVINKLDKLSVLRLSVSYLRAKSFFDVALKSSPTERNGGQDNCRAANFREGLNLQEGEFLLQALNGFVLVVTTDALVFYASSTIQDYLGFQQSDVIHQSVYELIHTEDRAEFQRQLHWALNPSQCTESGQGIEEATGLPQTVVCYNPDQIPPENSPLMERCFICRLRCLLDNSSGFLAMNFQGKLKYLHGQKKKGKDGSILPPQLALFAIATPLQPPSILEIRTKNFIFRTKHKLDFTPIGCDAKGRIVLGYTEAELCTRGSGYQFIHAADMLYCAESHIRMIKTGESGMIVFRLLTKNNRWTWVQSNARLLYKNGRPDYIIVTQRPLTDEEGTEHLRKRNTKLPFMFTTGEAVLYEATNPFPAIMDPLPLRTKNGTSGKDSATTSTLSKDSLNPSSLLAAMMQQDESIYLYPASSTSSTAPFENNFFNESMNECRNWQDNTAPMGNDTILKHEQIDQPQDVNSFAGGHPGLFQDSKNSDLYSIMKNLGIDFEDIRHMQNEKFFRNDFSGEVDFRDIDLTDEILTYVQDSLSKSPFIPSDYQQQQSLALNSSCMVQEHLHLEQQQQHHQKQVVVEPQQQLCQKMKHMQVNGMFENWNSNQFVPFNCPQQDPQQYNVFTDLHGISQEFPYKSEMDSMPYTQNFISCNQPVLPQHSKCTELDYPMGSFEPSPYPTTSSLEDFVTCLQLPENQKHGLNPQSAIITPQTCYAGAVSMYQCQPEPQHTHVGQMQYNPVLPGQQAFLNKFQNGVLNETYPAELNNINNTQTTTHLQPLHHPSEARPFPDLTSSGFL
proCasp3 act = activates human procaspase-3; P42574; activation, % at 8.5 µM; AID 463141; recombinant procaspase-3 D3A, Ac-DEVD-pNA absorbance 405 nm; 0.11% of 330,000 active;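 active = activation above the mean of all tested compounds plus 3 SD, cut at about 21% in these data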;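 note: 0% = DMSO alone and 100% = DMSO wells spiked with extra 5 µM PC-3 D3A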
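Compound: 8.5 µM single point, 0.8% DMSO / Material: Autoprocessing-dead procaspase-3 D3A mutant enzyme / Timing: 1 h preincubation plus 2 h reaction at 25 °C / Medium: Zinc-free HEPES/NaCl buffer with 0.01% Triton X-100 at pH 7.4 / Technique: 405 nm absorbance of p-nitroaniline, reads at 0 and 120 min / Repeats: one well per compound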
proCasp7 act = activates human procaspase-7, counter-screen for procaspase-3 activators; P55210; recombinant procaspase-7, Ac-DEVD-pNA absorbance 405 nm; D23A/D198A/D206A triple mutant, cannot self-cleave; scale: DMSO 0, 5 µM enzyme 100; activation, % at 8.5 µM; 0.093% of 330,000 active; AID 463210;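 active = percent activation above the screen-wide mean plus 3 SD, cut at about 25% in these data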
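System: Uncleavable procaspase-7 mutant enzyme; Amount: 2 µM procaspase-7 mutant as dispensed; Schedule: 1 h compound preincubation, 2 h substrate cleavage, 25 °C; Measured by: 405 nm absorbance of p-nitroaniline; Evaluation: percent activation from buffer-corrected 0–120 min absorbance change; Control set: low DMSO alone, high DMSO plus 5 µM PC-7.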
PolyA inh = blocks polyadenylation in yeast reporter cells | S. cerevisiae SKY197-pL101 polyadenylation reporter, beta-gal luminescence; efflux-impaired pdr1/pdr3 knockout yeast; score 100 = 6 SD above DMSO | activity score, % at 12 µM | 0.02% of 300,000 active | AID 1875;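 active = lowest replicate activity score at least 50, where 100 means six control SD above control mean; inconclusive = lowest score under 50 but half or more replicates reach 50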;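 note: yeast exposed to compound for 9 h at 30 °C; higher score means more reporter readthrough which indicates perturbed polyadenylation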
Active calls of the source: *; ? = inconclusive; . = not tested or not shown.

SMILES | AHR activator | proCasp3 act | proCasp7 act | PolyA inh
O=C(O)COc1ccccc1/C=N/NC(=O)c1cc2ccccc2cc1O | 58* | 11 | -7 | 0
COc1cccc(/C=N/Nc2cc(N3CCOCC3)ncn2)c1O | 48* | -6 | -4 | 9
NC(=O)c1nsc(C(=O)N(c2cccc(F)c2)C(C(=O)NCC2CCCO2)c2c[nH]c3ccccc23)c1N (stereo not drawn) | 65* | -1 | 2 | -3
CCOC(=O)c1[nH]c2ccccc2c1NC(=O)C(C)(C)C | 3 | 7 | 9 | -7
CCc1n[nH]c(=S)n1/N=C/c1ccccc1OCc1ccc(Cl)cc1 | 66* | -1 | 6 | -3
O=C(Nc1nccs1)c1ccc(-c2ccc(F)c(Cl)c2)o1 | 72* | -6 | -12 | -4
CC(C)c1ccc(N(CC(=O)NCc2ccco2)C(=O)CCC(=O)Nc2nccs2)cc1 | 3 | -4 | -2 | -8
CCCCOc1ncnc2c1[nH]c1ccccc12 | 50* | -5 | -2 | -15
COc1ccc(OCc2nc(N)nc(Nc3ccc(C)cc3)n2)cc1 | 65* | 5 | -2 | -15
O=C(/C=C/c1ccc(Br)cc1)c1ccco1 | -8 | 5 | 7 | -15
c1ccc(N2N=C(c3cccs3)CC2c2ccco2)cc1 (stereo not drawn) | 17 | 4 | -4 | -26
Cc1cc2cc3c(cc2nc1SCC(=O)Nc1nc(C)c(C)s1)OCO3 | 92* | -3 | 3 | 15
C/C(CC(=O)Nc1cccnc1)=N\NC(=O)C(C)Oc1ccc(Cl)cc1Cl (stereo not drawn) | 1 | 0 | 2 | -1
CCN1CCn2c3c(c4cc(Br)ccc42)CCCC31 (stereo not drawn) | 49* | -2 | -6 | -8
O=S(=O)(Nc1cccc(S(=O)(=O)N2CCCC2)c1)c1cccc(Br)c1 | 4 | -7 | -6 | .
Cn1c(O)c(N=Nc2ccccc2)c2ccccc21 | 55* | -4 | 1 | -11
Cn1c(N)c(C(=O)Nc2ccccc2)c(=O)[nH]c1=O | -2 | 7 | 12 | 3
COCCNC(=O)C(c1ccc(Cl)cc1)N(CCOC)C(=O)CCC(=O)Nc1ccccn1 (stereo not drawn) | -1 | 9 | 5 | -1
CC(=O)NCCC(=O)Nc1cc(S(=O)(=O)N2CCCCC2)ccc1Oc1ccccc1 | -1 | -4 | 8 | -1
CCOC(=O)CC1C(=O)NCCN1C(=O)c1ccc(Cl)c(Cl)c1 (stereo not drawn) | -1 | 3 | 12 | -11
O=C1/C(=C\c2ccc3c(c2)OCO3)CCC/C1=C/c1ccc2c(c1)OCO2 | 48* | 4 | -7 | -19
O=[N+]([O-])c1ccc(CSc2nnc(-c3cccnc3)o2)cc1 | . | . | . | -2
C=CCCC(=O)Nc1nc(C)c(-c2csc(Nc3cc(Cl)ccc3OC)n2)s1 | 72* | -2 | 2 | 21
O=C(/C=C1\NCC2c3ccccc3CCN2C1=O)c1ccccc1 (stereo not drawn) | 62* | 2 | -10 | -3
COC(=O)[C@H](CC(C)C)NC(=O)N1CCC(C)CC1 | -2 | -9 | -2 | 21
SMILES | AHR activator | proCasp3 act | proCasp7 act | PolyA inh
COc1ccccc1N1CCN(C(=O)CCNS(=O)(=O)c2ccc(Br)s2)CC1 | 5 | -2 | 0 | 91*
Cc1ccc(-c2nsc(SCC(=O)NCc3ccc4c(c3)OCO4)n2)cc1 | 10 | -3 | 4 | -16
CCCCCCCCC1=NCCc2c1[nH]c1ccccc21 | 36 | -3 | -2 | 11
CCOc1cccc(-c2c(C(=O)N/N=C(\C)c3cccnc3)nnn2-c2nonc2N)c1 | 60* | -3 | 11 | 3
O=C(Nc1nccs1)c1ccc(Br)o1 | 57* | 5 | 8 | -13
Cc1ccccc1Nc1nc(N)nc(COC(=O)[C@@H](NC(=O)c2ccccc2Cl)C(C)C)n1 | 0 | 2 | 3 | 0
Nc1c2c(nc3ccc(Br)cc13)N(c1ccccc1)CC2 | 76* | -18 | -30 | .
Cc1cc(C)c(-n2c(SCC(=O)N3CCOCC3)n[nH]c2=O)c(C)c1 | 3 | -4 | 1 | -2
CC(=O)Nc1c(O)c2cccc3c2n(c1=O)CCC3 | 3 | -19 | -25 | -9
COc1ccc(-c2cn3cc(C(F)(F)F)cc(Cl)c3n2)cc1 | 52* | 8 | 1 | -3
COc1ccc(CN2CCNC(=O)C2CC(=O)NCCCC2CCCC2)c(C)c1C (stereo not drawn) | 0 | 0 | 4 | 7
CC(=O)NCC1CCCN(C(=O)c2ccc(OC3CCN(Cc4ccccn4)CC3)cc2)C1 (stereo not drawn) | -1 | -2 | 1 | 14
COc1cccc(/C=C(\C#N)c2nc3ccccc3[nH]2)c1OCC(=O)O | 19 | -3 | -12 | -3
Cc1cccc(N2CC(C(=O)NCCC3=CCCCC3)CC2=O)c1C (stereo not drawn) | 3 | -1 | -2 | -2
CCOC(=O)C1(Cc2ccccc2C)CCCN(Cc2ccc(NC(C)=O)cc2)C1 (stereo not drawn) | 3 | 7 | 0 | -4
Cc1ccc(NC(=O)Cc2nc(CSc3nnc(-c4ccc5c(c4)OCO5)o3)cs2)cc1 | 50* | 3 | 4 | -14
O=C(NCc1ccccc1)c1onc(CS(=O)(=O)c2ccccn2)c1C(=O)NCc1ccccc1 | -1 | 4 | 8 | -13
COc1cccc(Nc2ncnc3sccc23)c1 | 52* | 1 | -9 | -5
CC(=O)Nc1c(C)ccc(S(N)(=O)=O)c1C | -1 | 0 | -4 | 12
Cc1nc(NC(=O)c2ccccc2)sc1-c1csc(Nc2ccc(F)cc2)n1 | 23 | -5 | -17 | 7
O=c1[nH]c(Cc2cccs2)nc2ccccc12 | 3 | 7 | 2 | -8
COc1ccc(N(CC(=O)Nc2ccc3c(c2)OCO3)S(=O)(=O)c2ccccc2)cc1OC | 50* | 8 | 8 | -10
NC1=NC(=Nc2ccc(Cl)cc2)c2ccccc21 | 56* | 3 | 0 | 1
Cc1cc(C)cc(Nc2nc3ccccc3c(=O)[nH]2)c1 | 77* | 3 | 4 | -6
Cc1onc(-c2ccccc2Cl)c1C(=O)Nc1ccc(-c2cn3cccnc3n2)cc1 | 3 | -2 | -13 | 27
SMILES | AHR activator | proCasp3 act | proCasp7 act | PolyA inh
Cc1cc(NC(=O)OC2CCCCC2)ccc1[N+](=O)[O-] | 2 | -11 | 9 | 8
CC(C)(C)N(Cc1ccccc1)C(=O)COC(=O)c1ccc2ccccc2n1 | 6 | -2 | 9 | .
COc1ccc(-c2nn(-c3ccccc3)cc2CO)cc1OC | 51* | 2 | 2 | 4
O=C(Nc1ccccn1)C1CCCN(c2ncnc3c2nc2n3CCCCC2)C1 (stereo not drawn) | 10 | 5 | 10 | -19
Cc1nn2c(N)c(-c3ccccc3)cnc2c1-c1ccc(Cl)cc1 | 64* | 19 | -4 | -24
CCOc1ncccc1C(=O)Nc1ccc(F)cc1 | 33 | -3 | -4 | -1
COc1ccc2oc(C(=O)Nc3nccs3)c(C)c2c1 | 77* | -3 | 1 | 0
Cc1c(C(=O)Nc2nc3ccccc3[nH]2)oc2ccccc12 | 68* | -6 | -3 | -2
CCOC(=O)c1cn2nc(Oc3cccc(C(F)(F)F)c3)ccc2n1 | 0 | -2 | 8 | 8
O=C(Nc1nc2c(F)cccc2s1)C1CC1 | 48* | -2 | -3 | 8
O=c1[nH]c2ccccc2nc1N1CCOCC1 | 5 | 13 | 5 | 7

Compound activity from PubChem.
